Assay results as given in paper PMC10922812 (Antiviral research, 2024).

Legend:
JCPyV [1] = test: NCC drug screen, In-Cell Western; assay type: cell-based, JC polyomavirus; conditions: inhibitor 10 μM, SVGA cells, MOI = 0.5 FFU/cell, 72 h, VP1 ICW
JCPyV [2] = test: JCPyV infection by FFU infectivity assay; assay type: cell-based, JC polyomavirus; conditions: 48 h, vs DMSO control
JCPyV [3] = test: JCPyV infection by ICW assay; assay type: cell-based, JC polyomavirus; conditions: for % JCPyV infection (ICW, TAg): MOI = 1 FFU/cell, 48 h, vs DMSO control (Fig. 2); for JCPyV infection (ICW validation of screen hits): cell type not stated, data not shown
SV40 [4] = test: SV40 infection by FFU infectivity assay; assay type: cell-based, simian virus 40; conditions: Vero cells, MOI = 1 FFU/cell, 48 h
pERK = pERK assay by ICW; assay type: cell-based; conditions: 24 h treatment, no virus
reovirus [5] = test: Reovirus infection by FFU infectivity assay; assay type: cell-based; conditions: HeLa cells, MOI = 300 FFU/cell, 24 h
Procedure, shortened: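 HeLa cells at 70% confluence were pre-treated 1 h at 37°C with test compound in 10% DMEM (triplicate wells). Infection ran 1 h at RT without compound, then cells were refed with compound-containing DMEM for 24 h at 37°C. Cells were PFA-fixed and stained with reovirus antisera (1:500), anti-rabbit secondary and DAPI. % infection was positive over DAPI+ cells per 10X field, 5 fields/well.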

HeLa cells = test: MTS cell viability assay, HeLa cells; assay type: cell-based; conditions: HeLa 24 h, vs DMSO control
RPTEC = test: MTS cell viability assay, RPTEC; assay type: cell-based, human; conditions: RPTEC 48 h, vs DMSO control
SARS-CoV-2 [6] = conditions: ref Yuan, Dong et al. 2022; cited from earlier work
SARS-CoV-2 [7] = assay type: cell-based; conditions: Vero cells, TCID50 = 0.025/cell, 24 h
JCPyV [8] = test: JCPyV infectious clone transfection, VP1+ nuclei by FFU assay; assay type: cell-based, JC polyomavirus; conditions: SVGA cells, TFP 15 μM, day 3 or day 7
Procedure, shortened: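 SVGA cells at 50% confluence were pre-treated 1 h at 37°C with test compound or DMSO. They were transfected with 2 μg/well linearized JC pUC19 (pUC19 control) using Fugene 6 (1.5 μl:1 μg DNA) with compound present. Medium was replaced with 10% MEM after 6 h. Cells were fixed and stained for VP1 (1:40). % VP1+ nuclei was VP1+ over DAPI+ cells at 10X, 5 fields/well.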

HEK-2C cells = test: MTS cell viability assay, HEK-2C cells; assay type: cell-based
Vero cells = test: MTS cell viability assay, Vero cells; assay type: cell-based, African green monkey; conditions: vs DMSO control
[9] = ref Kang, Hong et al. 2017; cited from earlier work
reovirus [10] = conditions: ref Mainou, Zamora et al. 2013; cited from earlier work
SVGA cells = test: MTS cell viability assay, SVGA cells; assay type: cell-based, human
BKPyV = BKPyV infection by FFU infectivity assay; assay type: cell-based, BK polyomavirus; conditions: Vero cells, MOI = 4 FFU/cell, 72 h
Procedure, shortened: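 Vero E6 cells at 70% confluence were pre-treated 1 h at 37°C with test compound in 10% DMEM (triplicate wells). Infection ran 2 h at 37°C without compound, then cells were refed with compound-containing DMEM for 72 h. Cells were PFA-fixed and stained for VP1 (1:40) with DAPI. % infection was VP1+ cells over DAPI+ cells per 20X field, 5 fields/well.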

JCPyV [11] = test: JCPyV-647 attachment by flow cytometry; assay type: cell-based, JC polyomavirus; conditions: HEK-2C cells pre-treated 1 h, virus on ice 1 h, vs DMSO
SV40 [12] = conditions: ref Dobson, Mankouri and Whitehouse 2020; cited from earlier work
MCPyV = conditions: ref Dobson, Mankouri and Whitehouse 2020; cited from earlier work
[13] = HEK-2C cells, MOI = 0.5 FFU/cell
[14] = primary RPTECs, MOI = 2 FFU/cell
[15] = HEK-2C 48 h, MTS, vs DMSO control
[16] = SVGA 48 h, MTS, vs DMSO control

COC(=O)C1=C(C)NC(C)=C(C(=O)OC)C1c1ccccc1[N+](=O)[O-] [Nifedipine]
JCPyV infection in NCC drug screen (hit by normalized z-score) (JCPyV [1]): hits | % JCPyV infection (FFU, TAg) (JCPyV [2]; [13]): significantly reduced JCPyV infection | % JCPyV infection (FFU, TAg) (JCPyV [2]; SVGA cells, MOI = 1 FFU/cell): did not reduce JCPyV infection | % JCPyV infection (FFU, TAg) (JCPyV [2]; [14]): significantly reduced JCPyV infection | % JCPyV infection (ICW, TAg) (JCPyV [3]; HEK-2C cells): significant reduction | % SV40 infection (FFU, VP1) (SV40 [4]): did not reduce SV40 infection | % pERK expression (ICW) (pERK; HEK-2C cells): significant reduction in pERK levels | % pERK expression (ICW) (pERK; SVGA cells): significant reduction in pERK levels

COCCOC(=O)C1=C(C)NC(C)=C(C(=O)OC(C)C)C1c1cccc([N+](=O)[O-])c1 (stereo not drawn) [Nimodipine]
JCPyV infection in NCC drug screen (hit by normalized z-score) (JCPyV [1]): hits | % JCPyV infection (FFU, TAg) (JCPyV [2]; SVGA cells, MOI = 1 FFU/cell): did not significantly reduce JCPyV infection | % JCPyV infection (ICW, TAg) (JCPyV [3]; HEK-2C cells): modestly reduced | % JCPyV infection (ICW, TAg) (JCPyV [3]; SVGA cells): modestly reduced

CN1CCN(CCCN2c3ccccc3Sc3ccc(C(F)(F)F)cc32)CC1 [TFP, trifluoperazine]
% reovirus infection (FFU) (reovirus [5]): not impacted | JCPyV infection in NCC drug screen (hit by normalized z-score) (JCPyV [1]): hits | Concentration with % Viability < 80% (HeLa cells): 15 µM | Concentration with % Viability ≥ 80% (HeLa cells): 10 µM | Concentration with % Viability ≥ 100% (HeLa cells): 7.5 µM | Concentration with % Viability ≥ 90% (RPTEC): 7.5 µM | Concentration with % Viability ≥ 95% (RPTEC): 5 µM | SARS-CoV-2 infection (SARS-CoV-2 [6]): inhibited | % SARS-CoV-2 infection (FFU, NP) (SARS-CoV-2 [7]): dramatically impaired SARS-CoV-2 infection | % VP1+ nuclei after transfection of JCPyV infectious clone (JCPyV [8]): modest reduction in JCPyV VP1+ cells | % JCPyV infection (FFU, TAg) (JCPyV [2]; [13]): significant reduction of JCPyV infection | % JCPyV infection (FFU, TAg) (JCPyV [2]; SVGA cells, MOI = 1 FFU/cell): significant reduction of JCPyV infection | % JCPyV infection (FFU, TAg) (JCPyV [2]; [14]): significantly reduced JCPyV infection | % JCPyV infection (ICW, TAg) (JCPyV [3]; HEK-2C cells): significant reduction in JCPyV infection | % JCPyV infection (ICW, TAg) (JCPyV [3]; SVGA cells): significant reduction in JCPyV infection | Concentration with % Viability < 80% (HEK-2C cells; [15]): 30 µM | Concentration with % Viability ≥ 85% (HEK-2C cells; [15]): 20 µM | Concentration with % Viability ≥ 100% (HEK-2C cells; [15]): 7.5 µM | Concentration with % Viability ≥ 100% (Vero cells; Vero 24 h): 10 µM | Concentration with % Viability ≥ 100% (Vero cells; Vero 48 h): 20 µM | Concentration with % Viability < 80% (Vero cells; Vero 72 h): 30 µM | Concentration with % Viability ≥ 100% (Vero cells; Vero 72 h): 15 µM | crossing the blood-brain barrier [9]: capable of crossing the blood-brain barrier | reovirus infection (reovirus [10]): not impacted | % SV40 infection (FFU, VP1) (SV40 [4]): significantly reduced | Concentration with % Viability < 80% (SVGA cells; [16]): 30 µM | Concentration with % Viability ≥ 90% (SVGA cells; [16]): 20 µM | Concentration with % Viability ≥ 100% (SVGA cells; SVGA 7 days, MTS, vs DMSO control): 15 µM | % BKPyV infection (FFU) (BKPyV): significantly reduced | JCPyV attachment (JCPyV-647, flow cytometry) (JCPyV [11]): no significant difference in JCPyV attachment

COc1ccc2cc1Oc1ccc(cc1)C[C@H]1c3cc(c(OC)cc3CCN1C)Oc1c(OC)c(OC)cc3c1[C@H](C2)N(C)CC3 [Tetrandrine]
% JCPyV infection (FFU, TAg) (JCPyV [2]; [13]): significantly impaired | % JCPyV infection (FFU, TAg) (JCPyV [2]; SVGA cells, MOI = 1 FFU/cell): not impacted | % JCPyV infection (ICW, TAg) (JCPyV [3]; HEK-2C cells): significant reduction in infection | % JCPyV infection (ICW, TAg) (JCPyV [3]; SVGA cells): slight, but not statistically significant, increase | Concentration with % Viability < 80% (HEK-2C cells; human, 48 h): 10 µM | Concentration with % Viability ≥ 90% (HEK-2C cells; human, 48 h): 7 µM | Concentration with % Viability ≥ 95% (HEK-2C cells; human, 48 h): 1 µM | SV40 infection (SV40 [12]): drastically reduced | % SV40 infection (FFU, VP1) (SV40 [4]): potently inhibited | MCPyV infection (MCPyV): drastically reduced | Concentration with % Viability ≥ 100% (SVGA cells; human, 48 h): 10 µM | % pERK expression (ICW) (pERK; HEK-2C cells): reduction in pERK levels | % pERK expression (ICW) (pERK; SVGA cells): dramatic increase in pERK

COc1ccc(CCN(C)CCCC(C#N)(c2ccc(OC)c(OC)c2)C(C)C)cc1OC (stereo not drawn) [Verapamil]
SV40 infection (SV40 [12]): reduces | MCPyV infection (MCPyV): reduces

NCCCCCCNS(=O)(=O)c1cccc2c(Cl)cccc12 [W-7]
% SARS-CoV-2 infection (FFU, NP) (SARS-CoV-2 [7]): dramatically impaired SARS-CoV-2 infection | % JCPyV infection (FFU, TAg) (JCPyV [2]; [13]): significant reduction of JCPyV infection | % JCPyV infection (FFU, TAg) (JCPyV [2]; SVGA cells, MOI = 1 FFU/cell): significant reduction of JCPyV infection | % JCPyV infection (ICW, TAg) (JCPyV [3]; HEK-2C cells): decreased JCPyV infection | % JCPyV infection (ICW, TAg) (JCPyV [3]; SVGA cells): decreased JCPyV infection | % SV40 infection (FFU, VP1) (SV40 [4]): significantly reduced | % BKPyV infection (FFU) (BKPyV): significantly reduced

O=C1CN(/N=C/c2ccc(-c3ccc([N+](=O)[O-])cc3)o2)C(O)=N1 [dantrolene sodium]
JCPyV infection in NCC drug screen (hit by normalized z-score) (JCPyV [1]): hits | JCPyV infection (ICW validation of screen hits) (JCPyV [3]): did not significantly reduce infection

Fc1ccc(C(c2ccc(F)cc2)N2CCN(C/C=C/c3ccccc3)CC2)cc1 [flunarizine, Flunarizine]
% JCPyV infection (ICW, TAg) (JCPyV [3]; HEK-2C cells): No significant change in infection | % JCPyV infection (ICW, TAg) (JCPyV [3]; SVGA cells): No significant change in infection | MCPyV infection (MCPyV): blocks infection

CCOC(=O)C1=C(C)NC(C)=C(C(=O)OC)C1c1cccc([N+](=O)[O-])c1 (stereo not drawn) [nitrendipine, Nitrendipine]
% JCPyV infection (FFU, TAg) (JCPyV [2]; SVGA cells, MOI = 1 FFU/cell): did not significantly reduce JCPyV infection

CC1(C)O[C@@H]2[C@@H](CO[C@@]3(COS(N)(=O)=O)OC(C)(C)O[C@@H]23)O1 [topiramate]
JCPyV infection in NCC drug screen (hit by normalized z-score) (JCPyV [1]): hits | JCPyV infection (ICW validation of screen hits) (JCPyV [3]): did not significantly reduce infection
